For eight compounds, inhibition and inhibition of growth results are on record in ChEMBL document CHEMBL3407394, “Synthesis and in vitro anticancer activity evaluation of novel bioreversible phosphate inositol derivatives” (Eur J Med Chem, 2015).

Series [1] in a line: Cytotoxicity against human MCF10A cells assessed as growth inhibition at 10 ug/ml after 72 hrs by MTT assay. The class given is cell-based, MCF-10A. Conditions: read-out: GI. The method in brief:
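MCF10A cells in DMEM/F12 plus 5% horse serum, about 1000 per well, were incubated 12 h, then treated at one final well concentration diluted in DMEM (0.5% DMSO) for 72 h, 37 °C, 5% CO2. Viability was by MTT: 4 h in fresh medium, formazan dissolved in DMSO, absorbance at 570 nm, normalized to vehicle controls. Cisplatin in 1% NaCl, pH 7, was the positive control.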
On the technique in general: Tetrazolium dyes change colour on reduction, which living cells bring about.

A further series deals with A549. Description: Cytotoxicity against human A549 cells assessed as growth inhibition at 10 ug/ml after 72 hrs by MTT assay. The format is functional. The settings on record: A549, 72 h, read-out: GI. The method in brief:
(§1)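 Single-concentration screen in A549, HeLa or MDA-MB-231 cells cultured in DMEM, 10% FBS, 1% penicillin/streptomycin. About 1000 cells/well were preincubated 12 h, and compound diluted in DMEM to the final well concentration (0.5% DMSO) for 72 h at 37 °C, 5% CO2. Readout was MTT 4 h, DMSO-solubilized formazan, OD570, with inhibition relative to DMSO vehicle. Cisplatin in 1% NaCl (pH 7) served as positive control.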

A further series has as its system HeLa. Description: Cytotoxicity against human HeLa cells assessed as growth inhibition at 10 ug/ml after 72 hrs by MTT assay. The format is functional. The settings on record: read-out: GI. The method in brief:
as §1

For another series, the system named is MDA-MB-231. Description: Cytotoxicity against human MDA-MB-231 cells assessed as growth inhibition at 10 ug/ml after 72 hrs by MTT assay. The class given is functional. The settings on record: MDA-MB-231, 72 h, read-out: GI. The method in brief:
as §1

With `CC(=O)Oc1ccc(COP(=O)(OCc2ccc(OC(C)=O)cc2)O[C@@H]2[C@@H](OCc3ccccc3)[C@H](OCc3ccccc3)[C@@H](OP(=O)(OCc3ccc(OC(C)=O)cc3)OCc3ccc(OC(C)=O)cc3)[C@@H](OP(=O)(OCc3ccc(OC(C)=O)cc3)OCc3ccc(OC(C)=O)cc3)[C@H]2OCc2ccccc2)cc1`, in series [1], the inhibition at 72 h, 10 ug/ml worked out at 5.1%. In addition, the figures for the inhibition of growth at 10 µg/mL in the series with A549, in the series with HeLa and in the series with MDA-MB-231 were 9.1%, -1.2% and -11%, respectively.
`CC(=O)Oc1ccc(COP(=O)(OCc2ccc(OC(C)=O)cc2)O[C@@H]2[C@@H](OCc3ccccc3)[C@H](OCc3ccccc3)[C@@H](OCc3ccccc3)[C@H](OCc3ccccc3)[C@@H]2OP(=O)(OCc2ccc(OC(C)=O)cc2)OCc2ccc(OC(C)=O)cc2)cc1`: the inhibition at 72 h, 10 ug/ml in series [1] was found to be 42.3%. The inhibition of growth at 10 µg/mL with A549 was 14.9%; in the series with HeLa, 15.8%; in the series with MDA-MB-231 it was -17.2%.
Take `CC(=O)Oc1ccc(COP(=O)(OCc2ccc(OC(C)=O)cc2)O[C@H]2[C@H](OCc3ccccc3)[C@@H](OP(=O)(OCc3ccc(OC(C)=O)cc3)OCc3ccc(OC(C)=O)cc3)[C@H](OCc3ccccc3)[C@@H](OP(=O)(OCc3ccc(OC(C)=O)cc3)OCc3ccc(OC(C)=O)cc3)[C@H]2OCc2ccccc2)cc1`: the inhibition at 72 h, 10 ug/ml in series [1] was 34.9%. The inhibition of growth at 10 µg/mL with A549 was 12.8%; in the series with HeLa it was 69.3%; in the series with MDA-MB-231 it was -22.3%.
As to `CC(=O)Oc1ccc(COP(=O)(OCc2ccc(OC(C)=O)cc2)O[C@@H]2[C@@H](OCc3ccccc3)[C@@H](OCc3ccccc3)[C@@H](OP(=O)(OCc3ccc(OC(C)=O)cc3)OCc3ccc(OC(C)=O)cc3)[C@H](OP(=O)(OCc3ccc(OC(C)=O)cc3)OCc3ccc(OC(C)=O)cc3)[C@H]2OCc2ccccc2)cc1`, in series [1], the inhibition at 72 h, 10 ug/ml amounted to 9.2%. Also, the inhibition of growth at 10 µg/mL stood at 7.8% in the series with A549, 80% in the series with HeLa and 21.3% in the series with MDA-MB-231.
The corresponding values for `C#CCO[C@@H]1[C@@H](OCc2ccccc2)[C@H](OP(=O)(OCc2ccc(OC(C)=O)cc2)OCc2ccc(OC(C)=O)cc2)[C@H](OCc2ccccc2)[C@H](OP(=O)(OCc2ccc(OC(C)=O)cc2)OCc2ccc(OC(C)=O)cc2)[C@H]1OCc1ccccc1` are 38.6%, 9.9%, 100% and 8.7%.
With `CC(=O)Oc1ccc(COP(=O)(OCc2ccc(OC(C)=O)cc2)O[C@@H]2[C@H](OCc3ccccc3)[C@H](OCc3ccccc3)[C@@H](OP(=O)(OCc3ccc(OC(C)=O)cc3)OCc3ccc(OC(C)=O)cc3)[C@H](OP(=O)(OCc3ccc(OC(C)=O)cc3)OCc3ccc(OC(C)=O)cc3)[C@H]2OCc2ccccc2)cc1`, the inhibition at 72 h, 10 ug/ml in series [1] was found to be 37.4%. In addition, the inhibition of growth at 10 µg/mL with A549 was 6.4%; in the series on HeLa it was 84.5%; with MDA-MB-231, 11%.
The corresponding values for `CC(=O)Oc1ccc(COP(=O)(OCc2ccc(OC(C)=O)cc2)O[C@H]2[C@H](OCc3ccccc3)[C@@H](OCc3ccccc3)[C@@H](OP(=O)(OCc3ccc(OC(C)=O)cc3)OCc3ccc(OC(C)=O)cc3)[C@@H](OP(=O)(OCc3ccc(OC(C)=O)cc3)OCc3ccc(OC(C)=O)cc3)[C@@H]2OCc2ccccc2)cc1` are 15.6%, -1.2%, -6.2% and -2.1%.
Regarding `CC(=O)Oc1ccc(COP(=O)(OCc2ccc(OC(C)=O)cc2)O[C@H]2[C@H](OP(=O)(OCc3ccc(OC(C)=O)cc3)OCc3ccc(OC(C)=O)cc3)[C@@H](OCc3ccccc3)[C@H](OCc3ccccc3)[C@H](OCc3ccccc3)[C@@H]2OP(=O)(OCc2ccc(OC(C)=O)cc2)OCc2ccc(OC(C)=O)cc2)cc1`, the inhibition at 72 h, 10 ug/ml in series [1] stood at 45.1%. Besides, the inhibition of growth at 10 µg/mL with A549 came to 4.7%; in the series with HeLa, 49.5%; in the series on MDA-MB-231, 19.2%.
